Experimental findings from ChEMBL document CHEMBL4513216, “Probing the Open Global Health Chemical Diversity Library for Multistage-Active Starting Points for Next-Generation Antimalarials” (ACS Infect Dis, 2020) are described below.

The data set in a line: Toxicity liver stage against HepG2, at 10uM. Conditions: human, HepG2-A16-CD81EGFP cells; read-out: INHIBITION
Also on record: test concentration 10 uM, cell line HepG2-A16-CD81EGFP. In kind it is cell-based. Put shortly: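 Uninfected HepG2-A16-CD81EGFP cells, 3 × 10^3 per well, 1536-well, plated on prespotted compound at 10 μM final, parasite-free screening media added to match infected plates; puromycin 10 μM positive, DMSO 0.5% negative; run in parallel with 48 h PbLuc assay at 37 °C, 5% CO2; viability by CellTiter-Glo luminescence, normalized to controls.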
`CC1CCN(S(=O)(=O)N2CCc3sccc3C2)CC1`: the cytotoxicity at 10 µM was -30.8%.

Turning to `Cc1ccc2c(c1)C1(CCN(S(C)(=O)=O)CC1)CN2C(=O)N(C)C`, the cytotoxicity at 10 µM is -121%.

Consider `O=C([C@H]1C[C@H]2OCC[C@H]2N(C(=O)c2ccnnc2)C1)N1CCCCO1`, for which the cytotoxicity at 10 µM was determined as 4%.

Turning to `COC[C@H]1CCC[C@]12CN(Cc1cccc(C)n1)CCO2`, the cytotoxicity at 10 µM was 2.23%.

Take `CCS(=O)(=O)N1CCc2cc(C(=O)NC)c(N(C)C)nc2CC1`: the cytotoxicity at 10 µM is -141%.

Turning to `Cc1nn(C)c2cn(CC(=O)NC3CCSCC3)nc12`, the cytotoxicity at 10 µM amounted to 0.243%.

On to `CCn1ncc2c(C(F)(F)F)cc(-c3cnn(C)c3)nc21`, for which the cytotoxicity at 10 µM amounted to 3.67%.

With `CN(C)CC1(O)CCN(C(=O)Cc2ccc3c(c2)CCC3)C1` (configuration not stated), the cytotoxicity at 10 µM was -7.84%.

For `Cc1cc(Nc2cnccn2)cc(C2CCCNC2)n1` (configuration not stated), the cytotoxicity at 10 µM was 4.75%.

Regarding `COCCNC(=O)C(C)n1nc(-c2ccc(C)o2)cc(N)c1=O` (configuration not stated), the cytotoxicity at 10 µM came out at 1.26%.

On to `CN(c1cccnn1)[C@@H]1CC[C@@H]2CN(Cc3ccccc3C(=O)O)C[C@@H]21`, for which the cytotoxicity at 10 µM is 7.43%.

Take `Cc1ccc(S(=O)(=O)N2C[C@H]3C[C@H](NC(=O)C(C)C)[C@H]3C2)cc1`: the cytotoxicity at 10 µM is -4.59%.

For the compound `CC1CCCN(Cc2c(C3CC3)[nH]c3ncccc23)C1` (configuration not stated), the cytotoxicity at 10 µM was -34.1%.

`CNC(=O)C1(c2cnccn2)CCCN1C(=O)c1ncccc1C` (configuration not stated): the cytotoxicity at 10 µM was found to be 4.22%.

As for `Cc1nc(C2CCN(S(=O)(=O)c3ccc4c(c3)CCO4)CC2)n[nH]1`, the cytotoxicity at 10 µM was -8.91%.

`N#Cc1ccc(CS(=O)(=O)NC(=O)c2ccc3c(c2)COC3)cc1`: the cytotoxicity at 10 µM came out at 3.65%.

Turning to `COc1ccccc1CC(NC(=O)N1CCOCC1)C(C)C` (configuration not stated), the cytotoxicity at 10 µM amounted to 4.29%.

Take `Cc1nc(C(C)(C)NCc2ncc(C(C)C)o2)sc1C`: the cytotoxicity at 10 µM was found to be 6.32%.

For the compound `CS(=O)(=O)N1CCC(CNc2c(Cl)cccc2C#N)CC1`, the cytotoxicity at 10 µM was -6.67%.

For `N#CC1COCCN1C(=O)c1ccc2[nH]ccc2c1` (configuration not stated), the cytotoxicity at 10 µM came to 14.4%.

With `COC(=O)c1ccc(NC(C)c2ccc3c(c2)CCC(=O)N3)nn1` (configuration not stated), the cytotoxicity at 10 µM stood at 2.52%.

Take `CCn1ccnc1CN1CCN(C(C)C(=O)NCC(F)(F)F)CC1` (configuration not stated): the cytotoxicity at 10 µM was 9.73%.

As to `CC(CC(=O)c1ccco1)NC(=O)c1ccon1` (configuration not stated), the cytotoxicity at 10 µM was -17.9%.

For `Cc1cccn2cc(CNS(=O)(=O)N3CCOCC3)nc12`, the cytotoxicity at 10 µM is -6.6%.

On to `COc1ccc(NC(=O)N2CCC(CSC)C2)cc1C` (configuration not stated), for which the cytotoxicity at 10 µM stood at 3.36%.

`Cc1cccc(C2(C(=O)NCC3CN(C)CCO3)CC2)c1` (configuration not stated): the cytotoxicity at 10 µM was -7.45%.

Consider `CC(Nc1ccc(CN2CCCC2=O)cc1)c1ccc(C#N)cc1` (configuration not stated), for which the cytotoxicity at 10 µM came out at 6.29%.

For the compound `CC(C)(C)OC(=O)NCCNC(=O)c1cnc(-c2ccccc2)nc1`, the cytotoxicity at 10 µM was 8.12%.

`NS(=O)(=O)CCNC(=O)C1(c2ccccc2)CC1`: the cytotoxicity at 10 µM is -0.18%.

Take `CC(C)C1CN(C(=O)c2ccncc2)CCS1` (configuration not stated): the cytotoxicity at 10 µM is 9.72%.

As to `Cc1nc(CCNC(=O)Nc2cc(C(F)(F)F)c[nH]c2=O)cs1`, the cytotoxicity at 10 µM worked out at 0.614%.

With `CCN(CC1CCOC1)C(=O)c1ccc(-c2ccsc2)nc1C` (configuration not stated), the cytotoxicity at 10 µM stood at 6.39%.

With `O=C(CN1CCCC1Cn1cncn1)Nc1ccnn1C1CCCC1` (configuration not stated), the cytotoxicity at 10 µM was -1.07%.

For the compound `CC(O)CN(c1ccccc1)S(=O)(=O)c1cc(C(=O)O)cc2c1CCC2` (configuration not stated), the cytotoxicity at 10 µM was determined as 11.1%.

For `CC1CCCCN1C(=O)c1ccc(Br)s1` (configuration not stated), the cytotoxicity at 10 µM is -8.21%.

As for `Cn1ccnc1-c1noc(NCc2ccc(Br)cc2)n1`, the cytotoxicity at 10 µM is -4.32%.

On to `O=C1CCC(=O)N1CCN1CCC(=Cc2ccccc2)CC1`, for which the cytotoxicity at 10 µM was 8.82%.

As to `CC(C)(CNC(=O)CSc1nnnn1C1CC1)c1ccccc1F`, the cytotoxicity at 10 µM is 13.4%.

Regarding `CCCNC(=O)C(C)Nc1ccn(Cc2ccccn2)n1` (configuration not stated), the cytotoxicity at 10 µM was -5.95%.

Consider `CC(=O)N(Cc1noc(C)n1)C1CCN(CC2CCCC2)C1` (configuration not stated), for which the cytotoxicity at 10 µM is -12.3%.

`CC(C)OCCOCc1cccc(NC(=O)N2CCCC(O)C2)c1` (configuration not stated): the cytotoxicity at 10 µM is -5.01%.

On to `COC(C)C(=O)NS(=O)(=O)c1ccc(F)c(C(F)(F)F)c1` (configuration not stated), for which the cytotoxicity at 10 µM is -4.04%.

As to `CCCc1noc(CS(=O)(=O)c2cccc(OC)c2)n1`, the cytotoxicity at 10 µM came out at 17.4%.

As to `CCCC(=O)NS(=O)(=O)c1ccc(C#N)c(C(F)(F)F)c1`, the cytotoxicity at 10 µM is -12.8%.

`O=C1C(Nc2nccn3cnnc23)CCN1c1cccc(Cl)c1` (configuration not stated): the cytotoxicity at 10 µM was -1.7%.

Take `CCN(CC)C(=O)Nc1ccc(C(=O)N(C)C)c(C)c1`: the cytotoxicity at 10 µM is 7.52%.

For the compound `OC(CN1CCCc2cc(OC(F)F)ccc21)Cn1cccn1` (configuration not stated), the cytotoxicity at 10 µM was found to be 6.85%.

Regarding `CCN1CCCCC1C(=O)Nc1cccc(-c2nnc[nH]2)c1` (configuration not stated), the cytotoxicity at 10 µM came out at 4.03%.

As to `Cc1ccc(N2CCCC(N(C)Cc3cc(C)no3)C2)nn1` (configuration not stated), the cytotoxicity at 10 µM was found to be 11.9%.

Regarding `CN(C)CCn1c(=O)oc2ccc(NC(=O)C3CCCO3)cc21` (configuration not stated), the cytotoxicity at 10 µM was found to be 0.743%.

With `Cn1ccnc1CNC1CCCN(Cc2noc(C3CC3)n2)C1` (configuration not stated), the cytotoxicity at 10 µM was -11.1%.

On to `O=C(CCc1cccc(F)c1F)N1CCN(Cc2ccco2)CC1`, for which the cytotoxicity at 10 µM was -11.5%.

In the case of `CS(=O)(=O)NCc1ncn2c1CN(C(=O)C1CCCO1)CCC2` (configuration not stated), the cytotoxicity at 10 µM is -110%.

Turning to `CCN1C[C@H]2N(c3ncccn3)CCC[C@@]2(C(=O)NCC2CC2)C1`, the cytotoxicity at 10 µM was -97.3%.

Consider `COc1cccc(C(C(=O)O)N2CCC(Cn3cccn3)CC2)c1OC` (configuration not stated), for which the cytotoxicity at 10 µM was -1.77%.

For the compound `NCC1CCCN(c2nc(-c3ccccc3)nc3c2CCNCC3)C1` (configuration not stated), the cytotoxicity at 10 µM was -10.3%.

For the compound `COCCN(Cc1cnn(C)c1)CC1CCOC1` (configuration not stated), the cytotoxicity at 10 µM was -8.52%.

Take `COc1ccccc1OC1CN(C(=O)C2CNCC(=O)N2)C1` (configuration not stated): the cytotoxicity at 10 µM was determined as 5.46%.

Take `CC(=O)N1Cc2cnc(C(C)(C)C)nc2C1`: the cytotoxicity at 10 µM is -122%.

For the compound `O=C(O)CNc1cc(-c2cc(C3CC3)ncn2)c2cc[nH]c2n1`, the cytotoxicity at 10 µM is 7.69%.

Regarding `CCC1c2cccn2CCN1C(=O)c1cc(OC)nc(OC)n1` (configuration not stated), the cytotoxicity at 10 µM came out at 15%.

Consider `CCc1ncc2c(n1)CN(c1cc(N3CCN(C)CC3)nc(N)n1)C2`, for which the cytotoxicity at 10 µM was found to be 22.8%.

For the compound `CC(C)Cn1cncc1CNC(=O)c1cccc(Cn2cccn2)c1`, the cytotoxicity at 10 µM was -3.12%.

For `CN1CCC(N(CCc2ccccc2)Cc2noc(C3CC3)n2)CC1`, the cytotoxicity at 10 µM is -3.49%.

In the case of `CCc1csc(CNC(=O)C(CC)n2cccn2)n1` (configuration not stated), the cytotoxicity at 10 µM is -0.651%.

Consider `Cc1cc(=O)[nH]c(SC(C)C(=O)N2CCCN(C3CCCC3)CC2)n1` (configuration not stated), for which the cytotoxicity at 10 µM was -8.04%.

Consider `Cc1nc2c(c(N(C)C)n1)CCN(C(=O)c1sccc1S(N)(=O)=O)C2`, for which the cytotoxicity at 10 µM was -2.29%.

Consider `Cc1nc(CN2CCCC(NCc3ccc4c(c3)CCO4)C2)no1` (configuration not stated), for which the cytotoxicity at 10 µM was -3.61%.

`CCc1nc(C2CCCN2Cc2ccno2)no1` (configuration not stated): the cytotoxicity at 10 µM was 2.52%.

On to `c1ccc(Cc2noc(CN3CCc4cncnc4C3)n2)cc1`, for which the cytotoxicity at 10 µM was -5.91%.

With `COc1cc(CCC(=O)NC(C)C)ccc1OCC(F)(F)F`, the cytotoxicity at 10 µM is -4.24%.

`CCCc1nc(C)c(C(=O)NCCNc2ncccn2)s1`: the cytotoxicity at 10 µM is -7.22%.

`Cn1ncc2c(=O)[nH]c(CN3CCCC3CC(C)(C)C)nc21` (configuration not stated): the cytotoxicity at 10 µM was -1.09%.

Regarding `Cn1ncc2c(=O)[nH]c(CN3CCCC3CCc3ccccc3)nc21` (configuration not stated), the cytotoxicity at 10 µM was -8.21%.

As for `Cc1cccc(-c2nc(CNC3CCc4nc(C)nn4C3)no2)c1` (configuration not stated), the cytotoxicity at 10 µM was -4.3%.

For `CC(NCc1c(C(C)C)nn(C)c1N1CCOCC1)C(=O)N(C)C` (configuration not stated), the cytotoxicity at 10 µM is -10.7%.

Take `Cc1cc(CN2CCC(N(C)Cc3noc(C4CC4)n3)C2)on1` (configuration not stated): the cytotoxicity at 10 µM was determined as 1.54%.

For `O=C(CCc1ccco1)N1CCCN(Cc2cscn2)CC1`, the cytotoxicity at 10 µM is 3.28%.

With `CC(C)N1CCN(C(=O)C(C)n2cncn2)CC1` (configuration not stated), the cytotoxicity at 10 µM worked out at 0.724%.

`CSc1ccc(CNC(=O)NCC(O)c2cccc(F)c2)cc1` (configuration not stated): the cytotoxicity at 10 µM was -6.16%.

For the compound `Cc1cnc(C(=O)NCc2ccc3c(c2)CCCN3C)cn1`, the cytotoxicity at 10 µM is -4.92%.

In the case of `CC(C)=CCN1CCOC(Cn2cccn2)C1` (configuration not stated), the cytotoxicity at 10 µM came out at 2.4%.

Consider `CC(C)CN1CC(C(=O)NCc2cccnc2-n2cccn2)CC1=O` (configuration not stated), for which the cytotoxicity at 10 µM is -1.04%.

For the compound `CCc1noc(CNCC2CCCN2c2cccnn2)n1` (configuration not stated), the cytotoxicity at 10 µM turned out to be 2.11%.

Take `Cc1nnc(C2Cc3ccccc3CN2Cc2c(C)noc2C)o1` (configuration not stated): the cytotoxicity at 10 µM was -13.7%.

Consider `Cc1nnc(CN(C)CC2CCCN2c2cccnn2)o1` (configuration not stated), for which the cytotoxicity at 10 µM was -0.514%.

For the compound `O=C(NCCNc1ncccn1)C1CC(=O)N(CC(F)(F)F)C1` (configuration not stated), the cytotoxicity at 10 µM was -9.02%.

In the case of `Cc1nnc(N2C[C@H](OCc3ccncc3)[C@H]3OCCC[C@H]32)s1`, the cytotoxicity at 10 µM is 13.6%.

Consider `O=C(C[C@@H]1COC[C@H]2CN(Cc3ccncc3)C[C@@H]12)N1CCOCC1`, for which the cytotoxicity at 10 µM stood at 6.59%.

`O=C(Cc1ccccc1)N1CCCC2(COCCN(CC3CC3)C2)C1` (configuration not stated): the cytotoxicity at 10 µM is -1.03%.

For the compound `Cn1nnc2c1CCN(C(=O)C1CCC1)C2COCCN1CCCC1` (configuration not stated), the cytotoxicity at 10 µM is 11%.

Take `CCOCC1CN(C(=O)CS(C)(=O)=O)Cc2cnn(C)c21` (configuration not stated): the cytotoxicity at 10 µM was -6.63%.

With `COCC1CN(c2ccncn2)Cc2cnn(CC3CCCC3)c21` (configuration not stated), the cytotoxicity at 10 µM came to 4.83%.

`COCC1CC2(CCN(S(=O)(=O)C3CC3)CC2)CN1c1ncccn1` (configuration not stated): the cytotoxicity at 10 µM is -2.01%.

`CN1CC(=O)N(c2cccc(F)c2)CC12CCN(CC1CC1)C2` (configuration not stated): the cytotoxicity at 10 µM was determined as 2.26%.

Consider `CO[C@@H]1CCN(C(=O)Cc2cccc(F)c2)[C@H]1Cc1cccnc1`, for which the cytotoxicity at 10 µM is -4.89%.

`CC(=O)N1CCN(Cc2ccco2)CC2(CC(=O)N(C)C2)C1` (configuration not stated): the cytotoxicity at 10 µM was -3.81%.
